In ChEMBL document CHEMBL4024758, “Structure-Based Design and Discovery of New M2 Receptor Agonists” (J Med Chem, 2017):
Active and inactive are the calls of the source. No cut-off for these calls is given here.

Tests used:
[1] = target: T1, Muscarinic acetylcholine receptor M1 (Homo sapiens, UniProt P11229); test: Displacement of [3H]N-methyl-scopolamine bromide from human recombinant muscarinic M1 receptor expressed in HEK293T cell membranes after 1 hr by liquid scintillation counting method; type: cell-based, HEK-293T
T1 sequence (P11229 whole entry): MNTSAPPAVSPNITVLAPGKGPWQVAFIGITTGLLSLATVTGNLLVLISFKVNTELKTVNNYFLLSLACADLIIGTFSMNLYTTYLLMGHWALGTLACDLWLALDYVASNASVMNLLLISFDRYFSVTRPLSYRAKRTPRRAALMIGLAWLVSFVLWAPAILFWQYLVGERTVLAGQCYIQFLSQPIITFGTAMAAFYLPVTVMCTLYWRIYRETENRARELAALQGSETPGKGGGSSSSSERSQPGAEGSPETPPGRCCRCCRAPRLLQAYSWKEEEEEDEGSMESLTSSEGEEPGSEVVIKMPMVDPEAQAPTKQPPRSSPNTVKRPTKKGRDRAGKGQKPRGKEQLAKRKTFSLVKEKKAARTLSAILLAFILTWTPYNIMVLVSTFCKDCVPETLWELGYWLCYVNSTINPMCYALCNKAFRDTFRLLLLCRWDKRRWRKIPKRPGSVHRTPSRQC

[2] = target: T2, Muscarinic acetylcholine receptor M2 (Homo sapiens, UniProt P08172); test: Displacement of [3H]N-methyl-scopolamine bromide from human recombinant muscarinic M2 receptor expressed in HEK293T cell membranes after 1 hr by liquid scintillation counting method; design: species or system HEK-293T
T2 sequence (P08172 whole entry): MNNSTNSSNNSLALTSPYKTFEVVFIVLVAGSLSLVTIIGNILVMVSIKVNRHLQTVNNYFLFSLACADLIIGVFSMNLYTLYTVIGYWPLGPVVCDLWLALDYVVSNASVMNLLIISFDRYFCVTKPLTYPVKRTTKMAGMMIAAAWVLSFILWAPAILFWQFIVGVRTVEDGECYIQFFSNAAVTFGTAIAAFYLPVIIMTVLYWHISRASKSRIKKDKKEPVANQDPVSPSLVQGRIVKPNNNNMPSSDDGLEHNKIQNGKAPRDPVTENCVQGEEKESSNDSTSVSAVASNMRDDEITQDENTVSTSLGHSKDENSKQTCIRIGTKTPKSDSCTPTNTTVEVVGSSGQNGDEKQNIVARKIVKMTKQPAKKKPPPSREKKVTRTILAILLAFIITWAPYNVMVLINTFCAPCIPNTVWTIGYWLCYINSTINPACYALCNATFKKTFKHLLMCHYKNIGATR

[3] = target: T3, Muscarinic acetylcholine receptor M3 (Homo sapiens, UniProt P20309); test: Displacement of [3H]N-methyl-scopolamine bromide from human recombinant muscarinic M3 receptor expressed in HEK293T cell membranes after 1 hr by liquid scintillation counting method; type: cell-based, HEK-293T
Target sequence in this assay (P20309 whole entry): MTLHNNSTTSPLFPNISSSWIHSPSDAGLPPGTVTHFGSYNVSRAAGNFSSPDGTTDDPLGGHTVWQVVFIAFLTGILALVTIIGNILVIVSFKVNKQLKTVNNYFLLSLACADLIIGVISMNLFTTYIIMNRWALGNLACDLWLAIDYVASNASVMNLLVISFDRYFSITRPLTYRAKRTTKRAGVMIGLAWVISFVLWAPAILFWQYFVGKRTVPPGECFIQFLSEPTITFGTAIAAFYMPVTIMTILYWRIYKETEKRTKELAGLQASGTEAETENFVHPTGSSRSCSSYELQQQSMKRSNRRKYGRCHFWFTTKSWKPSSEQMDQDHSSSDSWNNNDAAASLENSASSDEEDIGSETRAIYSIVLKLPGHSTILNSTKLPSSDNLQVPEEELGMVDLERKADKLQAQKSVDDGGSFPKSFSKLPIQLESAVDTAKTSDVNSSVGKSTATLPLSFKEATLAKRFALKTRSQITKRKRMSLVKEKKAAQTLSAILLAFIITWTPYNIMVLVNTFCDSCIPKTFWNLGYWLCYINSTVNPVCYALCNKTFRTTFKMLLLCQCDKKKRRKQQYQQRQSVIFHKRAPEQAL

[4] = target: T4, Muscarinic acetylcholine receptor M2 (Homo sapiens) (UniProt P08172); settings: 10 uM
T4 sequence (whole entry): T2 sequence (P08172 whole entry)

[5] = target: T2, Muscarinic acetylcholine receptor M2; test: Agonist activity at human recombinant muscarinic M2 receptor co-expressed with Galphaqi5-HA in African green monkey COS7 cells assessed as IP accumulation after 2 hrs in presence of myo-[3H]inositol by liquid scintillation counting method; type: functional
[6] = target: T1, Muscarinic acetylcholine receptor M1; test: Displacement of [3H]N-methyl-scopolamine from human recombinant muscarinic M1 receptor expressed in CHO-FlpIn cells after 6 hrs by liquid scintillation counting method; type: cell-based; settings: read-out: Ki(app)
[7] = target: T2, Muscarinic acetylcholine receptor M2; test: Displacement of [3H]N-methyl-scopolamine from human recombinant muscarinic M2 receptor expressed in CHO-FlpIn cells after 6 hrs by liquid scintillation counting method; type: cell-based; settings: read-out: Ki(app)
[8] = target: T3, Muscarinic acetylcholine receptor M3; test: Displacement of [3H]N-methyl-scopolamine from human recombinant muscarinic M3 receptor expressed in CHO-FlpIn cells after 6 hrs by liquid scintillation counting method; type: cell-based; settings: read-out: Ki(app)
Target sequence in this assay (P20309 whole entry): as above

[9] = target: T4, Muscarinic acetylcholine receptor M2 (Homo sapiens); test: Agonist activity at Gi/o coupled recombinant human M2 mAChR expressed in CHO-FlpIn cells assessed as IP-one accumulation after 40 mins by HTRF assay; type: cell-based
Outline: (§1)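 Stably transfected CHO-FlpIn whole cells, 20000/well, grown overnight at 37 °C with 5% CO2. Cells were washed with PBS, then held 60 min at 37 °C in HEPES stimulation buffer with 50 mM LiCl, pH 7.4. ACh or test ligand was added and incubated 40 min.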

[10] = target: T1, Muscarinic acetylcholine receptor M1; test: Agonist activity at Gq/11 coupled recombinant human muscarinic M1 AChR expressed in CHO-FlpIn cells assessed as IP-one accumulation after 40 mins by HTRF assay; type: cell-based
[11] = target: T5, Muscarinic acetylcholine receptor M1 (Homo sapiens) (UniProt P11229); test: Agonist activity at Gq/11 coupled recombinant human M1 mAChR expressed in CHO-FlpIn cells assessed as IP-one accumulation after 40 mins by HTRF assay relative to ACh; type: cell-based; outline: as §1
T5 sequence (whole entry): T1 sequence (P11229 whole entry)

[12] = target: T3, Muscarinic acetylcholine receptor M3; test: Agonist activity at Gq/11 coupled recombinant human M3 mAChR expressed in CHO-FlpIn cells assessed as IP-one accumulation at 100 uM after 40 mins by HTRF assay relative to ACh; type: cell-based
Target sequence in this assay (P20309 whole entry, looked up): as the sequence (P20309 whole entry) above

[13] = target: T2, Muscarinic acetylcholine receptor M2; test: Agonist activity at Gi/o protein-coupled recombinant human muscarinic M2 receptor expressed in CHO-FlpIn cells preincubated for 60 mins followed by [35S]GTPgammaS addition measured after 30 mins by liquid scintillation counting method; type: functional, cell-based
[14] = target: T4, Muscarinic acetylcholine receptor M2 (Homo sapiens); test: Agonist activity at Gi/o protein-coupled recombinant human muscarinic M2 receptor expressed in CHO-FlpIn cells preincubated for 60 mins followed by [35S]GTPgammaS addition after 30 mins by liquid scintillation counting method relative to ACh; type: functional, cell-based
Outline: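 Membranes (15 μg) came from CHO cells stably expressing M2R. They were equilibrated 60 min at 30 °C in buffer containing GDP plus ACh or compound. [35S]GTPγS (1 nM) was then added for 30 min at 30 °C. Samples were filtered on GF/B filters, washed with ice-cold 0.9% NaCl and counted by scintillation.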

[15] = target: T2, Muscarinic acetylcholine receptor M2; test: Agonist activity at recombinant human muscarinic M2 receptor expressed in HEK293 cells assessed as inhibition of forskolin-mediated cAMP accumulation after 10 mins by FRET assay; type: functional, cell-based
[16] = target: T4, Muscarinic acetylcholine receptor M2 (Homo sapiens); test: Agonist activity at recombinant human muscarinic M2 receptor expressed in HEK293 cells assessed as inhibition of forskolin-mediated cAMP accumulation after 10 mins by FRET assay relative to ACh; type: functional, cell-based
Outline: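 HEK293 cells stably expressed the Epac FRET cAMP sensor and M2AChR-tetO, induced with 2 μg/mL doxycycline and 1 mM sodium butyrate for 40 h. Basal CFP/YFP was read after 20 min at 37 °C. […] Basal was subtracted; results are from 4–5 experiments in duplicate.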

[17] = target: T2, Muscarinic acetylcholine receptor M2; test: Agonist activity at recombinant human muscarinic M2 receptor expressed in HEK293 cells co-expressing beta-arrestin assessed as increase in beta-arrestin recruitment after 24 hrs by Bright-Glo luminescence assay; type: cell-based
Outline: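 HEK293 cells stably expressing tTA-dependent luciferase and β-arrestin-TEV protease, transiently transfected with M2-TEV-tTA; next day plated 15000 cells/well in DMEM 1% FBS on poly-D-lysine; after ≥6 h, compounds 0–100 μM in HBSS-HEPES; following day Bright-Glo added, luminescence after 20 min; 4–5 experiments in triplicate.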

[18] = target: T4, Muscarinic acetylcholine receptor M2 (Homo sapiens); test: Agonist activity at recombinant human muscarinic M2 receptor expressed in HEK293 cells co-expressing beta-arrestin assessed as increase in beta-arrestin recruitment after 24 hrs by Bright-Glo luminescence assay relative to ACh; type: cell-based
Outline: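 HEK293 cells stably expressing tTA-dependent luciferase and β-arrestin-TEV protease were transiently transfected with M2-TEV-tTA. Next day, cells were plated at 15000/well in DMEM with 1% FBS. After ≥6 h, compound (0–100 μM, in HBSS-HEPES pH 7.4) was added. The following day, luminescence was read with Bright-Glo. Results are from 4–5 experiments in triplicate.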

[19] = target: T1, Muscarinic acetylcholine receptor M1; test: Agonist activity at recombinant human muscarinic M1 receptor expressed in CHO cells assessed as upregulation in ERK1/2 phosphorylation after 5 mins by alphascreen assay; type: cell-based
[20] = target: T5, Muscarinic acetylcholine receptor M1 (Homo sapiens); test: Agonist activity at recombinant human muscarinic M1 receptor expressed in CHO cells assessed as upregulation in ERK1/2 phosphorylation after 5 mins by alphascreen assay relative to ACh; type: cell-based
[21] = target: T2, Muscarinic acetylcholine receptor M2; test: Agonist activity at recombinant human muscarinic M2 receptor expressed in CHO cells assessed as upregulation in ERK1/2 phosphorylation after 5 mins by alphascreen assay; type: cell-based
[22] = target: T4, Muscarinic acetylcholine receptor M2 (Homo sapiens); test: Agonist activity at recombinant human muscarinic M2 receptor expressed in CHO cells assessed as upregulation in ERK1/2 phosphorylation after 5 mins by alphascreen assay relative to ACh; type: cell-based
[23] = target: T4, Muscarinic acetylcholine receptor M2 (Homo sapiens); test: Agonist activity at human recombinant muscarinic M2 receptor co-expressed with Galphaqi5-HA in African green monkey COS7 cells assessed as IP accumulation after 2 hrs in presence of myo-[3H]inositol by liquid scintillation counting method relative to carbachol; type: functional
[24] = target: T3, Muscarinic acetylcholine receptor M3
Target sequence in this assay (P20309 whole entry): as above

[25] = target: Neuronal acetylcholine receptor; alpha4/beta2 (Homo sapiens, UniProt P17787+P43681); test: Displacement of [3H]cytisine from alpha4beta2 nAChR expressed in human recombinant SH-SY5Y cell membranes after 120 mins
Sequence of Neuronal acetylcholine receptor; alpha4/beta2 (P17787 whole entry): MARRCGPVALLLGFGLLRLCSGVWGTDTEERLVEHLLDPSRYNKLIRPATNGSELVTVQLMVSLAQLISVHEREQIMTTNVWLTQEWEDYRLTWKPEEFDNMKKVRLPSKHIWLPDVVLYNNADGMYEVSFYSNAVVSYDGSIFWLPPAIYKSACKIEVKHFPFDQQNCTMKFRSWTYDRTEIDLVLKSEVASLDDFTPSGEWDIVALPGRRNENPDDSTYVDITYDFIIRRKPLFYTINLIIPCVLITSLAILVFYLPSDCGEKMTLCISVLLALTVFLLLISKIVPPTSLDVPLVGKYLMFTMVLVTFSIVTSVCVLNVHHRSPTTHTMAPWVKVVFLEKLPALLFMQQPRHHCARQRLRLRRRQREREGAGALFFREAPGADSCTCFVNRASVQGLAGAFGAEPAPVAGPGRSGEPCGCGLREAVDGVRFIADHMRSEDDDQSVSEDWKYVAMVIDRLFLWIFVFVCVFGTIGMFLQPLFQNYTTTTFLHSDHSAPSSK
Sequence of Neuronal acetylcholine receptor; alpha4/beta2 (P43681 whole entry): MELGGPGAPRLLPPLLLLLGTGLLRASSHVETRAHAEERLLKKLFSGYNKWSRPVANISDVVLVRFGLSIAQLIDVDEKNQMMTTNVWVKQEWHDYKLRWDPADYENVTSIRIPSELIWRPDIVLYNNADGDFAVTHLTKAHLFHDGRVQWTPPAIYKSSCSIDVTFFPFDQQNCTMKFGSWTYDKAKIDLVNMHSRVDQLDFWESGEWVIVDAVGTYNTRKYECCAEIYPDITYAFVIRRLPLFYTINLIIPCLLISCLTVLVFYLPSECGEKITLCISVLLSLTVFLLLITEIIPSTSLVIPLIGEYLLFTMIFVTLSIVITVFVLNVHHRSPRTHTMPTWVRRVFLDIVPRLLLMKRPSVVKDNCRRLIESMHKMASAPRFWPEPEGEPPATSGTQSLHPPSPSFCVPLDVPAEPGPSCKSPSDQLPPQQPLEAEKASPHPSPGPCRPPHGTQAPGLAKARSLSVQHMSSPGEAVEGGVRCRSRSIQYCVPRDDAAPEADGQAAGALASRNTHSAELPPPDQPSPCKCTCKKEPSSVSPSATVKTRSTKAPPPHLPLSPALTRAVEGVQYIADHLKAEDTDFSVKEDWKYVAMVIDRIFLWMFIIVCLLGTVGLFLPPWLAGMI

[26] = target: T3, Muscarinic acetylcholine receptor M3; remark: listed apart in the source
Target sequence in this assay (P20309 whole entry, looked up): as the sequence (P20309 whole entry) above

`COc1cccc(CCC[N+](C)(C)C)c1` was tested. Which Ki [1] did it give?
The Ki was 0.33 µM.

What about the Ki [2] of the same compound?
The Ki was 0.63 µM.

And the Ki [3]?
Its Ki is 0.62 µM.

What about the Emax [4] of the same compound?
Its Emax is less than 10%.

`COc1cccc(CC[N+](C)(C)C)c1` was tested. Which Ki [1] did it give?
Its Ki is 33 µM.

And the Ki [2]?
Its Ki is 14 µM.

And the Ki [3]?
Its Ki is greater than 50 µM.

What about the EC50 [5] of the same compound?
Its EC50 is 12 µM.

What about the Ki [6] of the same compound?
Its Ki is 52 µM.

And the Ki [7]?
The Ki was 9.1 µM.

And the Ki [8]?
The Ki was 81 µM.

And the Activity [9]?
The Activity was “inactive”.

What about the EC50 [10] of the same compound?
Its EC50 is 9.1 µM.

And the Emax [11]?
The Emax was 48%.

And the Emax [12]?
The Emax was 43%.

What about the EC50 [13] of the same compound?
The EC50 was 7.8 µM.

And the Emax [14]?
Its Emax is 100%.

And the EC50 [15]?
Its EC50 is 6.3 µM.

What about the Emax [16] of the same compound?
The Emax was 108%.

And the EC50 [17]?
Its EC50 is 14 µM.

What about the Emax [18] of the same compound?
The Emax was 133%.

And the EC50 [19]?
The EC50 was 0.54 µM.

And the Emax [20]?
The Emax was 53%.

What about the EC50 [21] of the same compound?
Its EC50 is 0.83 µM.

What about the Emax [22] of the same compound?
The Emax was 92%.

And the Emax [23]?
The Emax was 75%.

What about the EC50 [24] of the same compound?
Its EC50 is 10 µM.

Which Ki [1] does the source give for `C[N+](C)(C)CCc1ccc2c(c1)OCC2` here?
Its Ki is 6.4 µM.

And the Ki [2]?
The Ki was 13 µM.

And the Ki [3]?
The Ki was 6.3 µM.

What about the EC50 [5] of the same compound?
The EC50 was 21 µM.

And the Ki [6]?
The Ki was 6.8 µM.

And the Ki [7]?
Its Ki is 2 µM.

What about the Ki [8] of the same compound?
The Ki was 7.8 µM.

And the Activity [9]?
Its Activity is “inactive”.

What about the EC50 [10] of the same compound?
Its EC50 is 4.8 µM.

What about the Emax [11] of the same compound?
The Emax was 8%.

What about the Emax [12] of the same compound?
The Emax was 17%.

And the EC50 [13]?
The EC50 was 3.3 µM.

What about the Emax [14] of the same compound?
The Emax was 100%.

What about the EC50 [15] of the same compound?
The EC50 was 11 µM.

What about the Emax [16] of the same compound?
The Emax was 102%.

And the EC50 [17]?
Its EC50 is 17 µM.

And the Emax [18]?
The Emax was 118%.

And the EC50 [21]?
Its EC50 is 0.24 µM.

What about the Emax [22] of the same compound?
Its Emax is 100%.

And the Ki [25]?
Its Ki is 9.7 µM.

What about the Emax [23] of the same compound?
The Emax was 62%.

What about the EC50 [24] of the same compound?
Its EC50 is 3.7 µM.

And the pEC50 [26]?
Its pEC50 is 5.43 µM.
